We go through five compounds from ChEMBL document CHEMBL1125554, “Studies on pyridonecarboxylic acids. 1. Synthesis and antibacterial evaluation of 7-substituted-6-halo-4-oxo-4H-[1,3]thiazeto[3,2-a]quinoline-3-carboxylic acids” (J Med Chem, 1992).

The subject of one data set is Staphylococcus aureus. Put plainly: In vitro antibacterial activity against Staphylococcus aureus 209P JC-1. In kind it is functional. The settings on record: Staphylococcus aureus; read-out: MIC. In outline: (§1)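 MIC (μg/mL) by 2-fold agar dilution on Sensitivity Test agar, following the Japan Society of Chemotherapy MIC Committee method. Inocula were about 10⁶ cfu/mL. Growth was read after 20 h incubation at 37 °C.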

In another data set the test system is Klebsiella pneumoniae. Put plainly: In vitro antibacterial activity against Klebsiella pneumoniae K-1966. In kind it is functional. Conditions: Klebsiella pneumoniae; read-out: MIC. An outline of the steps: as §1
The species entered for data set [1] is Mus musculus. Put plainly: Compound was evaluated for oral efficacy on systemic infections in mice by Escherichia coli KC-14. In kind it is functional. In outline:
(§2)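 Male ddY mice (20 ± 2 g), seven per dose group. Challenge was intraperitoneal, 0.5 mL of bacteria suspended in 5% gastric mucin: E. coli KC-14 at 4.3 × 10⁴ cfu/mL or P. aeruginosa E-2 at 2.88 × 10⁵ cfu/mL. Drug was suspended in 0.5% HPC-SL and given orally 2 h (E. coli) or 1 h (P. aeruginosa) after challenge. ED50 was calculated by Probit from 7-day survival.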

Another data set deals with Serratia marcescens. The experiment in a line: In vitro antibacterial activity against Serratia marcescens IFO 3736. In kind it is functional. Conditions: Serratia marcescens, IFO 3736; read-out: MIC. In outline: as §1
A further data set has as its system Pseudomonas aeruginosa. The experiment in a line: In vitro antibacterial activity against Pseudomonas aeruginosa E-2. In kind it is functional. The settings on record: Pseudomonas aeruginosa; read-out: MIC. An outline of the steps:
as §1

In another data set the test system is Micrococcus luteus. The experiment in a line: In vitro antibacterial activity against Micrococcus luteus ATCC 9341. In kind it is functional. Conditions: Micrococcus luteus, ATCC 9341; read-out: MIC. In outline:
as §1

The species entered for data set [2] is Mus musculus. Put plainly: Compound was evaluated for oral Pseudomonas aeruginosa E-2. In kind it is functional. In outline: as §2
A further data set relates to Shigella flexneri. The experiment in a line: In vitro antibacterial activity against Shigella flexneri 2a EW-10. In kind it is functional. Conditions: Shigella flexneri; read-out: MIC. An outline of the steps: as §1
The next data set deals with Escherichia coli. Put plainly: In vitro antibacterial activity against Escherichia coli NIH JC-2. In kind it is functional. Conditions: Escherichia coli; read-out: MIC. In outline: as §1
A short description of data set [3]: Lethal dose on systemic infections in mice after oral administration. In kind it is toxicity, organism-based. Conditions: mouse, in vivo. In outline: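 Acute oral toxicity: the suspension was given orally in 0.5% HPC-SL to Slc:SD rats, although the section heading says mice. Males weighed 141-168 g and females 113-127 g, five per group. LD50 was determined by the method of Weil 7 days after dosing.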

In brackets after ≈: the same amount, converted by molar mass.

The MIC is the lowest concentration found to suppress growth. Broadly, the ED50 is the dose that gives a 50% effect, or the effect in half of the subjects. A high value points to weaker potency. As a reminder, the LD50 is the dose at which mortality reaches 50%. The low end stands for greater toxicity, the high end for lower toxicity.

As to `CC1Sc2c(C(=O)O)c(=O)c3cc(F)c(N4CCN(C)CC4)cc3n21` (centres undefined), the MIC in the data set with Staphylococcus aureus came to 0.1 µg/mL (≈ 0.275 µM); with Klebsiella pneumoniae, 0.025 µg/mL (≈ 0.0688 µM); in the data set with Serratia marcescens, 0.05 µg/mL (≈ 0.138 µM); in the data set with Pseudomonas aeruginosa, 0.39 µg/mL (≈ 1.07 µM); in the data set on Micrococcus luteus, 1.56 µg/mL (≈ 4.29 µM); with Shigella flexneri, 0.0125 µg/mL (≈ 0.0344 µM). Moreover, the MIC in the data set on Escherichia coli turned out to be 0.025 µg/mL (≈ 0.0688 µM). Besides, the results for the ED50 in the data set listed under Mus musculus [1] and in the data set filed under Mus musculus [2] were 0.97 mg/kg and 8.84 mg/kg, respectively.

For the compound `CN1CCN(c2cc3c(cc2F)c(=O)c(C(=O)O)c2n3CS2)CC1`, the MIC in the data set with Staphylococcus aureus amounted to 0.05 µg/mL (≈ 0.143 µM); in the data set with Klebsiella pneumoniae it was 0.025 µg/mL (≈ 0.0716 µM); in the data set with Serratia marcescens, 0.05 µg/mL (≈ 0.143 µM); with Pseudomonas aeruginosa it was 0.39 µg/mL (≈ 1.12 µM); in the data set with Micrococcus luteus, 12.5 µg/mL (≈ 35.8 µM); with Shigella flexneri, 0.006 µg/mL (≈ 0.0172 µM). Also, the MIC in the data set with Escherichia coli worked out at 0.0125 µg/mL (≈ 0.0358 µM). The ED50 in the data set listed under Mus musculus [1] is 1.77 mg/kg; in the data set listed under Mus musculus [2], 16.4 mg/kg.

Turning to `O=C(O)c1cn(C2CC2)c2cc(N3CCNCC3)c(F)cc2c1=O` [CIPROFLOXACIN], the minimal inhibitory concentration (MIC) in the data set on Staphylococcus aureus came to 0.1 µg/mL (≈ 0.302 µM); in the data set on Klebsiella pneumoniae it was 0.006 µg/mL (≈ 0.0181 µM); with Serratia marcescens it was 0.1 µg/mL (≈ 0.302 µM); in the data set on Pseudomonas aeruginosa, 0.2 µg/mL (≈ 0.604 µM); in the data set with Micrococcus luteus, 1.56 µg/mL (≈ 4.71 µM); in the data set on Shigella flexneri it was 0.006 µg/mL (≈ 0.0181 µM). Moreover, in the data set on Escherichia coli, the minimum inhibitory concentration (MIC) is 0.0125 µg/mL (≈ 0.0377 µM). The figures for the ED50 in the data set filed under Mus musculus [1] and in the data set listed under Mus musculus [2] were 0.45 mg/kg and 9.01 mg/kg, respectively.

On to `CC1COc2c(N3CCN(C)CC3)c(F)cc3c(=O)c(C(=O)O)cn1c23` (centres undefined) [OFLOXACIN], for which the minimal inhibitory concentration (MIC) in the data set on Staphylococcus aureus stood at 0.39 µg/mL (≈ 1.08 µM); in the data set on Klebsiella pneumoniae it was 0.025 µg/mL (≈ 0.0692 µM); in the data set with Serratia marcescens it was 0.39 µg/mL (≈ 1.08 µM); with Pseudomonas aeruginosa, 1.56 µg/mL (≈ 4.32 µM); in the data set with Micrococcus luteus, 3.13 µg/mL (≈ 8.66 µM); in the data set on Shigella flexneri, 0.1 µg/mL (≈ 0.277 µM). Besides, the minimum inhibitory concentration (MIC) in the data set on Escherichia coli turned out to be 0.1 µg/mL (≈ 0.277 µM). For the same compound, the results for the ED50 in the data set listed under Mus musculus [1] and in the data set listed under Mus musculus [2] were 0.55 mg/kg and 23 mg/kg, respectively.

For `Cc1oc(=O)oc1CN1CCN(c2cc3c(cc2F)c(=O)c(C(=O)O)c2n3C(C)S2)CC1` (centres undefined) [PRULIFLOXACIN], the ED50 in the data set filed under Mus musculus [1] was 0.35 mg/kg; in the data set listed under Mus musculus [2] it was 8.02 mg/kg. Also, the LD50 in data set [3] was > 500 mg/kg.
